Experimental data: ChEMBL document CHEMBL4513216, “Probing the Open Global Health Chemical Diversity Library for Multistage-Active Starting Points for Next-Generation Antimalarials” (ACS Infect Dis, 2020)

Test: Toxicity liver stage against HepG2, at 10uM
Type: cell-based
Set-up: test concentration 10 uM, cell line HepG2-A16-CD81EGFP
Conditions: human, HepG2-A16-CD81EGFP cells; read-out: INHIBITION
Method in brief: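 Uninfected HepG2-A16-CD81EGFP cells, 3 × 10^3 per well, 1536-well, plated on prespotted compound at 10 μM final, parasite-free screening media added to match infected plates; puromycin 10 μM positive, DMSO 0.5% negative; run in parallel with 48 h PbLuc assay at 37 °C, 5% CO2; viability by CellTiter-Glo luminescence, normalized to controls.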

SMILES | cytotoxicity at 10 µM [%]
COC(=O)NCC(=O)NC(c1ccc(Cl)cc1)C(F)(F)F (stereo unspecified) | 9.09
Cc1ccc(C2CCCN2S(=O)(=O)N(C)Cc2nccn2C)o1 (stereo unspecified) | -0.787
COc1cccc(S(=O)(=O)NC(=O)CC2CCCO2)c1 (stereo unspecified) | 7.53
CS(=O)(=O)N1CCO[C@@H]2CN(C(=O)Cc3cccs3)CC[C@@H]2C1 | -108
Cn1ccnc1CN1CCC(Cc2ccccn2)CC1 | -10.2
Cc1ccc2nc(C)c(C)c(C(=O)NCCCn3ccnn3)c2c1 | 17.8
C[S+]([O-])c1nncn1CC(=O)c1ccc2c(c1)CCC2 (stereo unspecified) | -1.88
CNc1oc(COc2ccc3c(c2)OCO3)nc1C#N | -58.3
CC(C)(NC(=O)c1coc(COc2cccc(F)c2)n1)C(N)=O | -136
CCN(CC)Cc1ccc(C(=O)NC2CCc3cc(Cl)ccc32)o1 (stereo unspecified) | -3.81
CCOC(C)c1noc(CN2CCN(Cc3cccnc3)CC2)n1 (stereo unspecified) | -4.55
Cc1nc(C)n(CC2CCCCN2Cc2ncc(C(C)(C)C)o2)n1 (stereo unspecified) | 0.299
Cc1cc(CN2CCN(CC(O)C(C)(C)C)CC2)no1 (stereo unspecified) | -14.8
CC(C(=O)N1CCCN(Cc2ccc(C#N)cc2)CC1)n1cccn1 (stereo unspecified) | -5.6
COc1ccccc1CNC(=O)N1CCCC(c2nncn2C)C1 (stereo unspecified) | -6.51
O=S(=O)(c1cn[nH]c1)N1C[C@@H](O)[C@H](N2CCc3ccccc3C2)C1 | -3.47
CC(O)CN1CCC(CNCc2cccc(C(N)=O)c2)CC1 (stereo unspecified) | -8.99
CCOc1ccc(NC(=O)N2CCOC(C(N)=O)C2)cc1Cl (stereo unspecified) | -140
CS(=O)(=O)N1C[C@H]2CCCN(Cc3cccs3)[C@H]2C1 | 7.69
CC(C)(CO)Nc1c(NCc2ccncc2)c(=O)c1=O | -3.97
CCCc1ccc(S(=O)(=O)NC(=O)CCC2CCCO2)cc1 (stereo unspecified) | -25.7
Cc1cc(C(=O)N2CCc3nnc(N)cc3C2)c(C)n1-c1ccccc1 | 0.591
Cc1nc(N2CCN(C)CC2)ncc1C(=O)N1C[C@@H](C)[C@@](C)(O)C1 | 2.32

SMILES | cytotoxicity at 10 µM [%]
O=C(N1CCCC1)N1C[C@@H]2CCNC[C@@H]21 | 0.375
Cn1nc(CNC(=O)C2COc3ccccc3O2)cc1C1CC1 (stereo unspecified) | 7.52
CCC(CO)N(Cc1ccco1)C(=O)c1ccc(F)cc1Cl (stereo unspecified) | -0.247
CN1C(=O)CCCC12CCCN(C(=O)c1ccc3c(c1)OCO3)C2 (stereo unspecified) | 0.758
Cn1cc(C2=CCN(CCCC(=O)Nc3ccc(C#N)cc3)CC2)cn1 | -6.84
CCN(C(=O)CN1CCCC1Cc1ccccc1)c1ccccc1 (stereo unspecified) | 0.686
CCS(=O)(=O)N(C)C1CCN(C(=O)c2ccc(C)c(C)c2)CC1 | -2.76
COc1c(CNC2CCc3ccccc32)c(C(C)C)nn1C (stereo unspecified) | 0.441
O=C(CCc1nc(Cl)n[nH]1)N1CCC2(CCCNC2=O)C1 (stereo unspecified) | -6.37
Cn1ccc2ccc(C(=O)Nc3nc[nH]n3)cc21 | -1.55
Cn1cc(C(=O)N2CC[C@@]3(O)CCN(C(=O)C4CCC4)C[C@H]3C2)cn1 | -140
Cc1ccc2c(c1)CCC21CCN(C(=O)CO)CC1 | -8.13
CCCn1ncc2c(C(=O)NC(C)Cn3cccn3)cc(C3CC3)nc21 (stereo unspecified) | -8.97
CC(C)(C)C(Cn1ccnc1)NC(=O)NCc1ccco1 (stereo unspecified) | -1.85
CC(C)C(=O)NC1CCCc2nc(N3CCOCC3)ncc21 (stereo unspecified) | 10.2
CCC1(CC)Cc2ccccc2-c2nc(NCCCO)[nH]c(=O)c21 | 10.2
CC(C)NC(=O)C(NC(=O)N1CCN(c2ccc(Cl)cc2)CC1)C(C)C (stereo unspecified) | 5.69
CC1CN(C)c2ccccc2CN1C(=O)c1ccncc1F (stereo unspecified) | -16.9
COc1ncc(-c2ccc(NC(C)=O)cc2)c(OC)n1 | -8.64
CCn1cc(NC(=O)NCc2ccc(CN3CCOCC3)cc2)cn1 | -6.63
O=C(O)CCn1nc(C(F)(F)F)c(Cl)c1C1CC1 | 8.63
c1csc(-c2cc(CN3CCN(c4nccs4)CC3)no2)c1 | 13.2
Cc1cc(C)c(C(=O)N2CCn3nc(C(=O)NCCN(C)C)cc3C2)[nH]1 | -0.53

SMILES | cytotoxicity at 10 µM [%]
O=C1COC2(CCN(C(=O)[C@H]3CCCO3)CC2)CN1Cc1ccccn1 | -0.524
Cc1nn(C)c2cn(C(C)C(=O)NCc3cccc(F)c3)nc12 (stereo unspecified) | 6.61
Cc1noc([C@@H]2CCO[C@@H]3CCN(Cc4cccs4)C[C@@H]32)n1 | -74.6
CCCC1(C(=O)O)CCCN(C(=O)c2cc(Cl)ccc2F)C1 (stereo unspecified) | 0.515
COc1ccc(CN(C)CCS(=O)(=O)c2ccc(Cl)cc2)cc1OC | 2.68
Cc1ccccc1-n1cc(-c2ccnc(N[C@H](CO)C(C)C)n2)cn1 | 4.43
CC(C)CCN(C(=O)c1cccc(NC(N)=O)c1)C1CC1 | -6.46
CCO[C@@H]1CO[C@@]2(CCCN(C(=O)COc3ccccc3OC)C2)C1 | 3.51
Cc1ccsc1CN(c1nc(CCN)nc2ccccc12)C1CC1 | 11.7
COC(=O)c1ccoc1CN(C)Cc1ccccc1 | 3.3
CCC1=N[C@@]2(CC[C@@H]3CN(CC(C)C)C[C@@H]32)C(=O)N1 | 4.32
CCC(CNC(=O)Cc1cc(C)on1)Oc1cccc(F)c1 (stereo unspecified) | -48.2
Cc1ncc2c(n1)CN(CCCc1ccccc1)CC2 | -34.7
COCc1noc(Cc2cc(Cl)c3c(c2)OCCCO3)n1 | 0.583
COc1cc2c(cc1CN1CCc3sccc3C1C)OCCO2 (stereo unspecified) | 8.92
COc1cc(OC)cc(N2CCC(NCc3ccsc3)C2=O)c1 (stereo unspecified) | 0.347
COC(=O)N1CCCC(NC(=O)NCc2cccc(C)n2)C1 (stereo unspecified) | -8.62
Cc1cc2c(cc1CNC(Cc1cccs1)c1nccs1)OCO2 (stereo unspecified) | 6.76
CN(C)c1cnnc(N2CCN(C(=O)Cc3ccccc3)CC2)c1 | 5.5
O=C(N1CCCCC1)N1CCN(CC(O)c2ccc(F)cc2)CC1 (stereo unspecified) | -8.85
CN(C)c1cc(C2CCCN(Cc3cnn(C)c3)C2)ccn1 (stereo unspecified) | -1.88
CCOCC1CN(Cc2ccc(F)cc2)Cc2nn(CC3CC3)cc21 (stereo unspecified) | 7.43
Cc1ccccc1CC(=O)N1C[C@@H](O)[C@H](N2CCOCC2)C1 | -4.05

SMILES | cytotoxicity at 10 µM [%]
COc1cc(N2CCn3cc(CNc4ccccn4)nc3C2)ncn1 | 13.1
CSCCCNC(=O)C(c1ccccc1C)N(C)C (stereo unspecified) | 4.68
CCC(NC(=O)c1cccc2[nH]ccc12)C(=O)N1CCOCC1 (stereo unspecified) | -4.1
CC(C)c1ccc(OCCC(=O)N2CCC(CC(N)=O)CC2)cc1 | -14
CN1CCN(C(=O)C2CCCc3[nH]ncc32)CC1 (stereo unspecified) | 0.247
CN(C)C(=O)C1CCCN1CCCNC(=O)Cc1ccccc1F (stereo unspecified) | 0.646
O=C(CSc1ccccc1Cl)NS(=O)(=O)c1ccc2c(c1)OCCO2 | -10.7
CC(NC(C)(C)CN)c1ccccc1 (stereo unspecified) | 2.62
CCC(=O)N1CCC(Oc2ccc(C(=O)NCCN(C)C)cc2Cl)CC1 | 4.12
CCn1nccc1CNC(=O)Cn1cc2c(n1)c(C)nn2C(C)C | -4.7
COc1cc(CNc2cnn(C)c2)cc2c1OCCO2 | -10.8
CN1CCc2c(C#N)c(NCc3ccco3)n3cnnc3c2C1 | -13.7
COc1ccc(-c2nc(CN3CCCS3(=O)=O)co2)cc1 | -6.24
Cc1nc(N2CCN(C(=O)C3CC3)CC2)c2c(n1)c(C)nn2C | 5.42
CS(=O)(=O)NC1CCN(C(=O)NCCNc2ccccn2)CC1 | -0.685
CC(CNC(=O)c1ccncc1F)Oc1ccc(F)cc1 (stereo unspecified) | 0.0383
O=C(Cn1c(=O)[nH]c2cn(-c3ccccc3)c(=O)n21)Nc1ccccc1 | 18.6
CC(C)(C)c1ccc2c(c1)CCN2C(=O)c1ccc(=O)[nH]n1 | 2.87
CCN(CC)C(=O)Cn1c(=O)n(Cc2ccco2)c2ncccc21 | -6.77
COc1ccc(CNC2CCN(c3ccccc3)C2)cc1O (stereo unspecified) | 8.63
Cc1cccc(OCCC(=O)N(C)CCNS(C)(=O)=O)c1C | 3.35
Cc1ccc(C(=O)N2CC3(CCCCC3)c3cc(C(=O)O)ccc32)cn1 | 11.2
CCc1c(C)nc2n(c1=O)CC(C(=O)Nc1sccc1C(=O)OC)CS2 (stereo unspecified) | 3.24

SMILES | cytotoxicity at 10 µM [%]
CCOc1cccc(C(C)NCc2c(C)nn(C)c2N(C)C)c1 (stereo unspecified) | 5.22
O=C(CSc1nnc(N2CCOCC2)s1)NC(=O)Nc1ccccc1 | 4.44
NC(=O)C1CCN(C(=O)c2ccc(Sc3ccccn3)cc2)CC1 | 9.48
COc1cc(F)ccc1C(C(=O)O)N1CCN(C2CCCCC2)CC1 (stereo unspecified) | -8.93
O=C(NCc1ccccn1)c1cc2n(n1)CCNC2 | 1.19
c1coc(CN2CCCC3(COCCN(Cc4c[nH]nn4)C3)C2)c1 (stereo unspecified) | -12.2
Cc1nc(CCCNC(=O)C2CC(=O)N(C3CCCC3)C2)sc1C (stereo unspecified) | 3.01
Cc1nc(C)n(CC2CCCN(CCOc3ccc(C#N)cc3)C2)n1 (stereo unspecified) | -1.55
Cc1ncnc2c1CCN(C(=O)c1ccncc1)CC2 | 12
COc1ccccc1C(C)NC(=O)N1CCC(n2cncn2)CC1 (stereo unspecified) | 2.85
CN(C)CCNC(=O)c1ccc(OC2CCN(S(C)(=O)=O)CC2)c(Cl)c1 | 1.33
CC(C)c1nnc(NC(=O)CSCc2cc(=O)n3ccccc3n2)s1 | 2.08
CCCOc1ccc2c(c1)OCC(CNC1CCc3ncnn3C1)=C2 (stereo unspecified) | -6.63
COC(=O)c1cc(OCC2CCC2)cc(C(=O)N[C@@H]2CCCNC2)c1 | -3.16
O=C(O)C(c1ccc(O)cc1)N1CCC(N2CCSCC2)CC1 (stereo unspecified) | 0.646
O=C(NCc1n[nH]c2c1CCCCC2)c1cnn2c1CCCC2 | 13.6
CN(CC1(CO)CCC1)C(=O)C1CCC(=O)N(Cc2ccc(Cl)cc2)C1 (stereo unspecified) | -11.2
COc1ccccc1OC(C)CNC(=O)c1cnc[nH]1 (stereo unspecified) | 1.57
CCOC[C@@]12CCC[C@@H]1CN(C(=O)c1ccc(OC)cc1)C2 | -108
